# Measured values gathered from unrelated publications.
# YES1: Tyrosine-protein kinase Yes (YES1, Homo sapiens, UniProt P07947)
SMILES,target,observed,action,method,tested at,quantity,result
CCN(CC)c1ccc(C2=NNC(=O)CC2C)cc1[N+](=O)[O-] (stereo not shown),YES1,enzyme activity,inhibitor,,10 µM,remaining activity,105%
Cc1ccc(Nc2nccc(N(C)c3ccc4c(C)n(C)nc4c3)n2)cc1S(N)(=O)=O,YES1,cell-free assay,,,0.5 µM,remaining signal,52.6%
FC(F)(F)Oc1cccc(-c2cnc3ccc(-c4ccncc4)nn23)c1,YES1,enzyme activity,inhibitor,radiometric,1 µM,activity vs control,82%
COc1cccc2c(NCc3ccccc3)nc(-n3c(N)nc4ccccc43)nc12,YES1,target engagement in cells,inhibitor,chemoproteomics,20 mM,inhibition,-2.4%
CCCCN(CCCC)C(=O)CN1C[C@H](c2cc(OC)c3c(c2)OCO3)[C@@H](C(=O)O)[C@@H]1CC(C)(C)CCC,YES1,cell-free assay,,competition with immobilised ligand,1 µM,remaining binding,100%
Cc1ccc(C(=O)Nc2ccc(CN3CCN(C)CC3)c(C(F)(F)F)c2)cc1C#Cc1cnc2cccnn12,YES1,enzyme activity,,,23.5 nM,remaining activity,34%
Oc1cccc(-c2nc(N3CCOCC3)c3oc4ncccc4c3n2)c1,YES1,enzyme activity,inhibitor,,10 µM,remaining activity,92%
CCC(=O)N[C@H]1CC[C@@H](C(=O)N(C)c2ccc(-c3nc4ccccc4o3)cc2)C1,YES1,cell-free assay,,competition with immobilised ligand,1 µM,remaining binding,82%
CC(C)(O)[C@H]1CC[C@H](Nc2ccc3ncc(-c4cccc(C(F)(F)F)c4)n3n2)CC1,YES1,enzyme activity,inhibitor,,1 µM,remaining activity,18.1%
FC(F)c1nc2ccccc2n1-c1nc(N2CCOCC2)nc(N2CCOCC2)n1,YES1,enzyme activity,inhibitor,,10 µM,remaining activity,72%
CCCOc1ccc(OC)c(F)c1C(=O)c1ccc(C(=O)N[C@@H]2CNC[C@H]2NC(=O)c2ccc3[nH]ncc3c2)cc1,YES1,enzyme activity,inhibitor,,10 µM,remaining activity,41%
N#CCCc1ccc2c(c1)-c1[nH]c3ccc([N+](=O)[O-])cc3c1CC(=O)N2,YES1,cell-free assay,,,0.5 µM,remaining signal,35.8%
Cc1cc(NC(=O)c2cccc3cc(-c4cccc5[nH]nc(N)c45)ccc23)ccc1F,YES1,enzyme activity,inhibitor,,0.1 µM,activity vs control,108%
Cc1cnc(NC2CCOCC2)nc1-n1cnc(C(=O)NC(CN)c2cc(F)cc(Cl)c2)c1 (stereo not shown),YES1,enzyme activity,inhibitor,radiometric,1 µM,remaining activity,97%
COc1cc2ncnc(Nc3ccc(Oc4ccccc4)cc3C)c2cc1OC,YES1,enzyme activity,inhibitor,,1 µM,inhibition,99%
COc1cc(Cl)c(C(=O)N[C@@H](CN[C@H]2CC[C@@H](N)CC2)Cc2ccc(C#N)cc2)cc1-c1ccc(CN[C@H](C)c2ccc(C)cc2)o1,YES1,enzyme activity,inhibitor,,1 µM,remaining activity,62%
N#CC1(c2ccccn2)CCN(Cc2cc(C(=O)N3CCCC3)c(=O)n3ccccc23)CC1,YES1,cell-free assay,,competition with immobilised ligand,1 µM,remaining binding,84%
O=C(Nc1cnn(-c2csc(C(=O)NC3COC3)c2)c1)Nc1c(F)cccc1Cl,YES1,enzyme activity,inhibitor,,5 µM,remaining activity,91%
CC/C(=N\NC(=O)NCc1cccc(O)c1)c1ccc(O)c(C)c1O,"Tyrosine-protein kinase Yes (YES1, Homo sapiens, UniProt P07947, T348I)",enzyme activity,inhibitor,,0.1 µM,inhibition,6.2%
O=C(N1CCS(=O)(=O)CC1)N1C[C@H](c2ccc(OC(F)(F)F)cc2)C[C@H](c2nc(C3CC3)no2)C1,YES1,cell-free assay,,competition with immobilised ligand,1 µM,remaining binding,96%
Cc1ccc(C(=O)NCc2ccsc2)cc1C#Cc1cn(C(C)C)c2ncnc(N)c12,YES1,enzyme activity,inhibitor,,1 µM,activity vs control,2%
COc1cc(Nc2cnc(C#N)c(O[C@H](C)CN(C)C)n2)ncc1-c1cnn(C)c1,YES1,enzyme activity,inhibitor,radiometric,1 µM,remaining activity,93%
COc1cc2nccc(Oc3ccc(NC(=O)c4c5n(n(-c6ccc(F)cc6)c4=O)CCCC5)cc3)c2cc1OC,YES1,enzyme activity,inhibitor,,0.1 µM,inhibition,1%
COCCOc1nc(-c2ccc(Cl)nc2)nc2c1CN(C(=O)c1ncn3ccccc13)CC2,YES1,cell-free assay,,competition with immobilised ligand,0.1 µM,remaining binding,100%
CC(C)(C)c1nc2c(s1)c1nc(N)ncc1c1ccc(NS(=O)(=O)c3c(F)cccc3F)c(F)c12,YES1,enzyme activity,inhibitor,radiometric,1 µM,remaining activity,124%
O=C(O)[C@H]1[C@H](Cn2nnc3ccccc3c2=O)CC[C@@H]1C(=O)c1ccc(OCCC2CCOCC2)cc1,YES1,cell-free assay,,competition with immobilised ligand,1 µM,remaining binding,100%
CCOc1cc(-c2nncn2C)ccc1Nc1ncc2cc(C)nc(NCC(C)(C)C)c2n1,YES1,enzyme activity,inhibitor,FRET,1 µM,inhibition,22%
C[C@@H]1CN(c2cc(-c3n[nH]c4ccc(OC5(C)CC5)cc34)ncn2)C[C@H](C)O1,YES1,cell-free assay,,competition with immobilised ligand,0.1 µM,remaining binding,80%
Nc1nc(NC2CCCCC2)sc1C(=O)c1ccccc1,YES1,enzyme activity,inhibitor,,10 µM,remaining activity,114%
CNC(=O)c1cc(Oc2ccc(NC(=O)Nc3ccc(Cl)c(C(F)(F)F)c3)cc2)ccn1,YES1,cell-free assay,,,0.5 µM,remaining signal,82.8%
CS(=O)(=O)N1CCCC(NC(=O)[C@H](CCC2CCCCC2)NC(=O)c2ccc(CNC(=O)c3cnc4ccccn34)cc2)C1 (stereo partly shown),YES1,cell-free assay,,competition with immobilised ligand,0.1 µM,remaining binding,88%
